# Shown are actives, neighbours in structure and some others; about 0.79% of the full set was active somewhere.
# mIAP inh = inhibitors of mouse IAP, primary screen, biochemical, luminescence, uHTS; purified mouse IAP, CDP-Star luminescence, 30 min; intestinal alkaline phosphatase [Mus musculus]; hit rate 0.2% among 330,000; AID 2806, 2010; inhibition, % at 10 µM;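 active = inhibition of at least 40% at 10 µM in the primary screen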;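 also: plate controls were DMSO with enzyme for no effect and no enzyme wells for full effect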
# hIAP inh = human IAP inhibitors, primary screen, biochemical, luminescence, uHTS; Intestinal-type alkaline phosphatase (Homo sapiens), P09923; purified IAP, CDP-Star luminescence, 30 min; inhibition, % at 10 µM; hit rate 0.12% among 330,000; AID 2544, 2010;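 active = inhibition reaching a set limit with compound at 10 µM in the primary screen, cut at about 35% in these data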;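 also: plate controls were DMSO wells with enzyme for no effect and no-enzyme buffer wells for full effect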
# Target sequence (P09923 whole entry, looked up): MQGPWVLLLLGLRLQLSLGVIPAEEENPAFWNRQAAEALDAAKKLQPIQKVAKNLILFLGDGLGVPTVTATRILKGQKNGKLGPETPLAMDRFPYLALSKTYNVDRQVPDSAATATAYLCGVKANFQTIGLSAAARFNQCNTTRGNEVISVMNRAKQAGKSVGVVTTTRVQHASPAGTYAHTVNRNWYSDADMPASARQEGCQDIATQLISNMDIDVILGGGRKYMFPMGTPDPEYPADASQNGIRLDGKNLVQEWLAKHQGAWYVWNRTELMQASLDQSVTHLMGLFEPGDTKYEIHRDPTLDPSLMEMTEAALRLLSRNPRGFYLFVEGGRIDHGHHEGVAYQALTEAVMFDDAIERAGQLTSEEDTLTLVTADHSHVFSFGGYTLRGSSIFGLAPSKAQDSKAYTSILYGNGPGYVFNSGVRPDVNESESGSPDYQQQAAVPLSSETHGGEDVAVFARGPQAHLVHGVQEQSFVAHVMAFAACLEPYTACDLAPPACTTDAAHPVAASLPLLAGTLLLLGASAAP
# bIAP activator = bovine intestinal alkaline phosphatase activators, primary screen, biochemical, bovine IAP, CDP-star luminescence. alkaline phosphatase, intestinal [Bos taurus]. purified bovine IAP, 30 min; active compounds read high; fold of DMSO-control signal, blank-subtracted. activation factor at 20 µM. hit rate 0.17% among 200,000. AID 1016, 2008;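 active = activation factor of 2 or more at 20 µM, a signal rise over negative controls twice the positive control's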
# bIAP inhibitor = bovine intestinal alkaline phosphatase inhibitors, primary screen, selectivity assay for TNAP inhibitor project, biochemical, bovine IAP, CDP-star luminescence; inhibition, % at 20 µM; AID 1019, 2008; 190,000 tested, under 10 active; purified bovine IAP, 30 min;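 active = over 50% inhibition of intestinal alkaline phosphatase at 20 µM in the single-dose screen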
#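 System: Purified bovine intestinal alkaline phosphatase (IAP) enzyme | Input: IAP diluted 1/65,000,000 in the well | Also added: CDP-star chemiluminescent phosphatase substrate, 30 µM final | Dosing: 20 µM single dose | Times: Enzyme reaction for 30 min at room temperature | Detection: Luminescence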
# hIAP act = human IAP activators, primary screen, biochemical, luminescence, uHTS; Intestinal-type alkaline phosphatase (Homo sapiens), P09923; purified human IAP, CDP-Star luminescence, 30 min; active compounds read high; 1 = vehicle-only enzyme, 0 = enzyme-free background; activation factor at 10 µM; hit rate 0.16% among 330,000;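 active = activation factor of the enzyme at least 2-fold when tested at 20 µM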
# mIAP activ = activators of mouse IAP, primary screen, biochemical, luminescence, uHTS | intestinal alkaline phosphatase [Mus musculus] | muIAP, CDP-Star luminescence, 30 min; active compounds read high; 1 = vehicle-only enzyme signal, 0 = enzyme-free wells | activation factor at 10 µM | hit rate 0.24% among 330,000 | AID 2805, 2010;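 active = activation factor of at least 2 at 20 µM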
#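 System: mouse IAP enzyme. Reagent: CDP-Star chemiluminescent phosphatase substrate. Benchmarks: DMSO wells, no-enzyme wells. Times: 30 min enzyme-substrate-compound incubation at room temperature. Detection: luminescence from enzymatic CDP-Star hydrolysis. Doses: test compounds delivered from DMSO solution.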
# hIAP act confirm = human IAP activators, confirmation, biochemical, luminescence, single concentration, uHTS hits | shares compounds with hIAP act | purified IAP, CDP-Star luminescence, 30 min; active compounds read low | activation (%Activity, negative = activation), % at 8.3 µM | hit rate 10% among 880;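 active = at least twofold enzyme activation in any of six single-dose repeats, which the averaged readout prints as negative percent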
# The depositor's hits bear a star; / = not tested or not shown; + = active, no number.
SMILES,mIAP inh,hIAP inh,bIAP activator,bIAP inhibitor,hIAP act,mIAP activ,hIAP act confirm
CCOC(=O)C1=C(COC(=O)CCCOc2ccccc2)NC(=O)NC1C (configuration not stated),1,-2,/,/,1,0.99,/
CCOC(=O)c1sc(NC(=O)/C=C/c2ccccc2)nc1C,11,-120,1.4,-44,2.2*,0.89,1
CC1(C)CC(=O)C=C(c2cccc3c2sc2ccccc23)C1,0,-4,/,/,1,1,/
Cc1c(Cl)cccc1NC(=O)C(=O)NNS(=O)(=O)c1ccc(F)cc1,20,-139,/,/,2.4*,0.8,-20
COc1ccc(OC)c(S(=O)(=O)NC(N)=NCCc2ccccc2)c1,-6,-1,0.9,14,1,1.1,/
Cn1ncc2c1ncn1nc(CCc3ccccc3)nc21,8,39*,0.7,29,0.61,0.92,-18
O=C(NCCCc1ccccc1)c1ccc(CS(=O)Cc2ccc(Cl)cc2)o1 (configuration not stated),6,39*,/,/,0.61,0.94,-22
CC(=O)Nc1cc(C(=O)N(C)Cc2ccccc2)ccc1S(=O)(=O)c1ccc(C)cc1,10,11,/,/,0.89,0.9,/
O=C(NCC1CCCO1)C(=O)N/N=C/c1cc(Cl)ccc1O (configuration not stated),-8,-100,/,/,2*,1.1,-16
CC(=O)Nc1ccc(S(=O)(=O)NCC(=O)NNC(=O)c2csc(N3CCOCC3)n2)cc1,23,-113,/,/,2.1*,0.77,-39
CCOC(=O)C1CCN(C(=O)CCC(=O)NNc2nc3ccccc3c3nc(C)nn23)CC1,19,-175,/,/,2.7*,0.81,-3
CCOCCCNC(=O)CCC(=O)NNc1nc2ccccc2c2nc(-c3ccccc3)nn12,17,-109,0.9,8,2.1*,0.83,48
C=CCn1c(SCC(=O)NC2CC2)nnc1-c1cccc(OC)c1,-8,41*,/,/,0.59,1.1,-18
COc1ccc(CCNC(=O)c2cc(-c3ccccc3)c(N3CCOCC3)s2)c(OC)c1OC,-30,-57,/,/,1.6,1.3,/
O=C(Nc1ccccc1)c1ccc(S(=O)(=O)Nc2cccc(O)c2)cc1,1,40*,/,/,0.6,0.99,-44
NS(=O)(=O)c1ccc(N2N=C(c3ccccc3)CC2c2ccccc2Br)cc1 (configuration not stated),-76,/,/,/,/,1.8,/
Cc1ccccc1CNC(=O)c1ccccc1N,0,36*,0.9,10,0.64,0.99,37
C/C(=N\NC(=O)C1CC1)c1ccccc1Br,-2,35*,/,/,0.65,1,-30
O=C(Nc1cccc(-c2cccc(F)c2)c1)C1CCN(C2CCOCC2)CC1,-94,-185,/,/,2.9*,1.9,2
COc1ccc(C(=O)N=C2CCC(C#N)=C3c4cc(OC)c(OC)cc4CCN23)cc1,-12,-106,0.7,34,2.1*,1.1,9
NC1=NN=C(N2N=C(c3ccc(Br)cc3)CC2(O)C(F)(F)F)n2ncnc2C1 (configuration not stated),5,-162,1.1,-8,2.6*,0.95,4
O=C(Nc1ccccc1C(=O)NC1CC1)c1ccc([N+](=O)[O-])o1,13,-11,/,/,1.1,0.87,/
COc1cccc(C(=O)NCC(=O)NNc2ncnc(N)c2[N+](=O)[O-])c1,17,-171,1.3,-26,2.7*,0.83,8
O=C(Cc1ccccc1F)NC1CCCN(Cc2ccc(Cl)cc2)C1 (configuration not stated),2,-24,/,/,1.2,0.98,/
COc1cc(/C=C2/C(=O)N(c3ccc(Br)cc3)N=C2C)cc([N+](=O)[O-])c1O,8,38*,/,/,0.62,0.92,-42
SMILES,mIAP inh,hIAP inh,bIAP activator,bIAP inhibitor,hIAP act,mIAP activ,hIAP act confirm
CC1(C)C[C@@H](O)CC2(C1)C[C@]1(C)CC(O)[C@H]2C(C)(C)C1 (some centres not stated),6,-105,/,/,2.1*,0.94,-93*
C/C(=N/NC(=O)CNc1ccc(Cl)cc1C)c1ccc(C)cc1,2,-12,0.9,12,1.1,0.98,/
O=C(CCS(=O)(=O)c1ccc(Cl)cc1)NC1CCCC1,9,11,/,/,0.89,0.91,/
CC(=O)c1ccc(S(=O)(=O)N2CCN(C(=O)c3ccc(COc4ccccc4)o3)CC2)cc1,7,-2,/,/,1,0.93,/
COc1cccc(CNS(=O)(=O)c2cccc(S(=O)(=O)N3CCOCC3)c2)c1,-8,-1,0.9,10,1,1.1,/
COc1cc2c(cc1OC)C1=C(C#N)CC/C(=N\S(=O)(=O)c3ccccc3)N1CC2,-8,2,1,-4,0.98,1.1,/
Cc1ccc(C2(O)C(=O)c3ccccc3C2=O)c(O)c1C,-4,-1,/,/,1,1,/
CCOC(=O)Cc1csc(NC(=O)CN2C(=O)c3ccccc3S2(=O)=O)n1,8,-107,1.4,-35,2.1*,0.92,7
CCN(c1ccccc1)S(=O)(=O)c1ccc(C(=O)NCC(=O)Nc2ccc(F)c(F)c2F)cc1,6,9,/,/,0.91,0.94,/
CCCCCCCCNCCS(=O)(=O)NN1CCOCC1,-16,/,/,/,/,1.1,/
CCCCCCCCn1ccc(=N)cc1,-5,2,/,/,0.97,1,/
CCOC(=O)c1c(-c2ccccc2)csc1NC(=O)COc1ccc2c(C)cc(=O)oc2c1,-8,44*,0.9,7,0.56,1.1,-19
O=C(COC(=O)c1cc(Br)ccc1Cl)NC(=O)NCc1ccccc1,9,3,1,1,0.97,0.91,/
C[C@@H]1O[C@@H](OCCC(=O)O)[C@H](O)C[C@H]1O,2,-2,/,/,1,0.98,/
N#C/C(=C\c1ccccc1)C(=O)NC(=O)Oc1ccccc1,-3,38*,0.9,5,0.62,1,-6
COc1cccc(CC(=O)NC2CCSc3ccccc32)c1 (configuration not stated),0,13,/,/,0.87,0.99,/
O=S(=O)(c1ccc(NC(=S)Nc2ccccc2)cc1)N1CCOCC1,-1,-6,1,2,1.1,1,/
O=C(CSc1nnc(-c2ccccc2O)n1Cc1ccccc1)NNC(=O)c1ccccc1O,20,-146,1,-4,2.5*,0.8,-41
O=C1c2ccccc2C(=O)c2c(O)c(O)cc(O)c21,22,19,/,/,0.81,0.79,/
